Measurements pooled from the literature.
Lines come from different studies, so protocols differ.
Histone acetyltransferase KAT6B: Histone acetyltransferase KAT6B (Homo sapiens, UniProt Q8WYB5)
Trpm7 F924W: Transient receptor potential cation channel subfamily M member 7 (Trpm7, Mus musculus, UniProt Q923J1, F924W)
PIK3CB: Phosphatidylinositol 4,5-bisphosphate 3-kinase catalytic subunit beta isoform (PIK3CB, Homo sapiens, UniProt P42338)
DNA polymerase catalytic subunit: DNA polymerase catalytic subunit (Human cytomegalovirus, UniProt P08546)
PIK3CA: Phosphatidylinositol 4,5-bisphosphate 3-kinase catalytic subunit alpha isoform (PIK3CA, Homo sapiens, UniProt P42336)
KDR: Vascular endothelial growth factor receptor 2 (KDR, Homo sapiens, UniProt P35968)
NOX5: NADPH oxidase 5 (NOX5, Homo sapiens, UniProt Q96PH1)

SMILES	target	assay	setting	IC50 [nM]
COc1cc(C)c2cc(C(=O)NS(=O)(=O)c3cccc4ccc(C)nc34)oc2c1	Histone acetyltransferase KAT6B	enzyme activity, inhibitor, TR-FRET	–	22
N#Cc1ccc(COC[C@H]2O[C@@H](n3c(NCc4ccc(Cl)c(Cl)c4)nc4c(N)ncnc43)[C@H](O)[C@@H]2O)cc1	Trpm7 F924W	calcium signal	–	5580
Cc1nc(Nc2ccc3c(c2)/C(=C/c2ccccc2Cl)C(=O)N3)c2ccccc2n1	PIK3CB	enzyme activity, inhibitor, ADP detection	–	90.2
CC1(C)CN(C(=O)Cn2c(=O)c(C(=O)NCc3ccc(Cl)cc3)cc3nccnc32)C1	DNA polymerase catalytic subunit	enzyme activity, inhibitor	–	2260
Cc1nc(Nc2ccc3c(c2)/C(=C/c2ccccc2C)C(=O)N3)c2ccccc2n1	PIK3CA	enzyme activity, inhibitor, ADP detection	–	45.5
CNCCN1CCN(c2cnc3c(cc(C(=O)NCc4ccc(Cl)cc4)c(=O)n3CC(=O)N3CC(C)(F)C3)n2)C1=O	DNA polymerase catalytic subunit	enzyme activity, inhibitor	–	571
CCOc1ccccc1S(=O)(=O)NC(=O)c1cc2c(OC)cc(OC)cc2o1	Histone acetyltransferase KAT6B	enzyme activity, inhibitor, TR-FRET	–	309
COc1ccc2[nH]c(C(=O)Nc3nc(CC(=O)O)cs3)cc2c1	KDR	enzyme activity, inhibitor, ELISA	–	921
O=C(/C=C/c1ccc(O)c2oc(-c3ccc(O)c(O)c3)cc12)O[C@H](Cc1ccc(O)c(O)c1)C(=O)O	YTH domain-containing protein 1 (Homo sapiens, UniProt Q96MU7)	ligand displacement, FP	–	29000
O=C(NS(=O)(=O)c1ccccc1-c1ccccc1)c1cc2ccc(OCCO)cc2o1	Histone acetyltransferase KAT6B	enzyme activity, inhibitor, TR-FRET	–	5940
CNC(=O)c1cnc(Nc2ccccc2C)c(NC(=O)c2cc(F)cc(C(F)(F)F)c2)c1	Phosphatidylinositol 4,5-bisphosphate 3-kinase catalytic subunit alpha isoform (PIK3CA, Homo sapiens, UniProt P42336, H1047R)	enzyme activity, inhibitor	with preincubation	334
Cc1nc(Nc2ccc3c(c2)C(C)(C)C(=O)N3C)c2ccccc2n1	PIK3CB	enzyme activity, inhibitor, ADP detection	–	182
C[C@H]1COC2=C1C(=O)C(=O)c1c2ccc2c1CCCC2(C)C	NOX5	enzyme activity, inhibitor	–	4300
O=c1oc(-c2ccco2)nc2ccccc12	Cathepsin G (CTSG, Homo sapiens, UniProt P08311)	enzyme activity, inhibitor, absorbance	pH 7.4	840
CCCOc1ccc2cc(C(=O)NS(=O)(=O)c3ccccc3-c3ccccc3)oc2c1	Histone acetyltransferase KAT6B	enzyme activity, inhibitor, TR-FRET	–	12200
Cc1nc(Nc2ccc3c(c2)C(C)(C)C(=O)N3)c2ccccc2n1	PIK3CB	enzyme activity, inhibitor, ADP detection	–	153
CC(=O)Nc1ccc(Oc2nnc(-c3ccc(Cl)cc3)c3ccccc23)cc1	KDR	cell-free assay, inhibitor	–	548
COc1cc2ncnc(N(C)c3ccc4c(c3)/C(=C/c3cccc(Cl)c3)C(=O)N4C)c2cc1OC	PIK3CB	enzyme activity, inhibitor, ADP detection	–	103
Cc1cc(Br)cc2oc(C(=O)NS(=O)(=O)c3ccccc3-c3ccccc3)cc12	Histone acetyltransferase KAT6B	enzyme activity, inhibitor, TR-FRET	–	150
CC(=NNC(N)=S)c1ccc(Nc2nnc(-c3ccc(Cl)cc3)c3ccccc23)cc1	KDR	cell-free assay, inhibitor	–	375
CCOc1cccc(-c2ccccc2)c1S(=O)(=O)NC(=O)c1cc2c(C)cc(OC)cc2o1	Histone acetyltransferase KAT6B	enzyme activity, inhibitor, TR-FRET	–	51
Cc1nc(N(C)c2ccc3c(c2)/C(=C/c2ccccc2Cl)C(=O)N3C)c2ccccc2n1	PIK3CA	enzyme activity, inhibitor, ADP detection	–	53.4
CCCc1c(-c2ccccc2)nn(-c2ccccn2)c1O	NOX5	enzyme activity, inhibitor	–	2200
Cc1nc(Nc2ccc3c(c2)CC(=O)N3)c2ccccc2n1	PIK3CA	enzyme activity, inhibitor, ADP detection	–	56
COc1cc(C)c2cc(C(=O)NS(=O)(=O)c3ccc(C)cc3)oc2c1	Histone acetyltransferase KAT6B	enzyme activity, inhibitor, TR-FRET	–	262
COc1cc2ncnc(Nc3ccc4c(c3)/C(=C/c3cccc(Cl)c3)C(=O)N4C)c2cc1OC	PIK3CA	enzyme activity, inhibitor, ADP detection	–	121
c1ccc2c(c1)CCC[C@H]2Nc1nc2ccccc2[nH]1	Trpm7 F924W	calcium signal	–	5120
